# Test results as given in ChEMBL document CHEMBL3286172, “Exploring the role of 2-chloro-6-fluoro substitution in 2-alkylthio-6-benzyl-5-alkylpyrimidin-4(3H)-ones: effects in HIV-1-infected cells and in HIV-1 reverse transcriptase enzymes” (J Med Chem, 2014).
# Assays:
# [1] = system: Human immunodeficiency virus 1; assay: Antiviral activity against wild type HIV-1 NL4-3 infected in human MT4 cells assessed as inhibition of virus-induced cytopathic effect by MTT method; format: functional, organism-based; conditions: Human immunodeficiency virus 1, NL4-3, MT4
# How it was run: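 MT-4 lymphoid cells infected with wild-type HIV-1 NL4-3 while exposed to a range of drug concentrations. Viable cells counted by tetrazolium (MTT) colorimetry at day 5 post-infection. Means of at least two experiments.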
# [2] = system: Human immunodeficiency virus 1; assay: Antiviral activity against HIV-1 harboring NNTRI-resistant reverse transcriptase Y181C mutant infected in human MT4 cells assessed as inhibition of virus-induced cytopathic effect by MTT method; format: functional, organism-based; conditions: Human immunodeficiency virus 1, MT4
# How it was run: (§1)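 MT-4 lymphoid cells infected with HIV-1 carrying RT K103N, Y181C or Y188L, with a range of drug concentrations present. Viable cells counted by MTT colorimetric assay at day 5 post-infection. […] Highest concentration tested was limited by precipitation in culture medium. Means of at least two experiments.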
# [3] = Cytotoxicity against human MT4 cells assessed as induction of cell death by MTT method; format: cell-based
# How it was run: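 Mock-infected MT-4 cells exposed to a range of drug concentrations. Viability read by MTT colorimetry at day 5. […] Top concentration was limited where compound precipitated in the culture medium. Means of at least two experiments.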
# [4] = system: Human immunodeficiency virus 1; assay: Fold resistance, ratio of ID50 for HIV-1 recombinant NNTRI-resistant reverse transcriptase L100I mutant to ID50 for wild type HIV-1 recombinant reverse transcriptase
# How it was run: (§2)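 Recombinant wt or mutant HIV-1 RT, purified to >95%, at 2-4 nM. RNA-dependent DNA polymerase activity with 0.5 µg poly(rA)/oligo(dT)10:1 (0.3 µM 3'-OH ends), 10 µM [3H]-dTTP and 8% final DMSO. Incorporation was sampled at 2-min intervals. ID50 came from fitting to a fully non-competitive model. Ratio is ID50 mutant/ID50 wt. Means of at least three experiments.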
# [5] = system: Human immunodeficiency virus 1; assay: Antiviral activity against HIV-1 harboring NNTRI-resistant reverse transcriptase Y188L mutant infected in human MT4 cells assessed as inhibition of virus-induced cytopathic effect by MTT method; format: functional, organism-based; conditions: Human immunodeficiency virus 1, MT4; how it was run: as §1
# [6] = system: Human immunodeficiency virus 1; assay: Antiviral activity against HIV-1 harboring NNTRI-resistant reverse transcriptase K103N mutant infected in human MT4 cells assessed as inhibition of virus-induced cytopathic effect by MTT method; format: functional, organism-based; conditions: Human immunodeficiency virus 1, MT4
# [7] = system: Human immunodeficiency virus 1; assay: Fold resistance, ratio of ID50 for HIV-1 recombinant NNTRI-resistant reverse transcriptase K103N mutant to ID50 for wild type HIV-1 recombinant reverse transcriptase; how it was run: as §2
# [8] = biological target: Human immunodeficiency virus type 1 reverse transcriptase (Human immunodeficiency virus 1) (UniProt Q72547)
# [9] = system: Human immunodeficiency virus type 1 reverse transcriptase (Human immunodeficiency virus 1), Q72547 [K103N]
# [10] = system: Human immunodeficiency virus type 1 reverse transcriptase (Human immunodeficiency virus 1), Q72547 [L100I]
# [11] = system: Human immunodeficiency virus 1; assay: Fold resistance, ratio of EC50 for HIV-1 harboring NNTRI-resistant reverse transcriptase K103N mutant infected in human MT4 cells to EC50 for wild type HIV-1 NL4-3 infected in human MT4 cells; format: functional
# [12] = Selectivity index, ratio of CC50 for human MT4 cells to EC50 for wild type HIV-1 NL4-3 infected in human MT4 cells; format: toxicity, cell-based; conditions: read-out: Ratio CC50/EC50
# How it was run: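 Ratio of CC50 to EC50, both from MTT readings in MT-4 cells at day 5. CC50 was taken in mock-infected cells and EC50 in cells infected with wild-type NL4-3. Values are means of at least two experiments.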
# [13] = system: Human immunodeficiency virus 1; assay: Fold resistance, ratio of EC50 for HIV-1 harboring NNTRI-resistant reverse transcriptase Y181C mutant infected in human MT4 cells to EC50 for wild type HIV-1 NL4-3 infected in human MT4 cells; format: functional
# How it was run: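 MT-4 cells infected with HIV-1 mutant (K103N or Y181C) or wild-type NL4-3, with drug present. […] Fold resistance is the mutant EC50 divided by the wild-type NL4-3 EC50. EC50 values are means of at least two experiments.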
Structure (SMILES),EC50 [1] [nM],EC50 [2] [nM],CC50 [3] [nM],Ratio [4],EC50 [5] [nM],EC50 [6] [nM],Ratio [7],ID50 [8] [nM],ID50 [9] [nM],ID50 [10] [nM],Ratio EC50 [11],selectivity ratio [12],Ratio EC50 [13]
CC[C@H](C)Sc1nc([C@@H](C)c2c(F)cccc2Cl)c(C)c(=O)[nH]1,3660,> 47000,> 47000,0.2,> 47000,> 47000,,,,,,,
CC[C@@H](C)Sc1nc([C@@H](C)c2c(F)cccc2Cl)c(C)c(=O)[nH]1,1.4,890,> 70400,37,3300,150,69,,,,,,
CCCCSc1nc(C(C)c2c(F)cccc2Cl)cc(=O)[nH]1 (racemic),0.3,3900,> 73000,60,5600,1100,220,10,2200,600,,,
CCCSc1nc(Cc2c(F)cccc2Cl)c(C)c(=O)[nH]1,86,2300,> 76000,,> 76000,9200,,,,,107,> 884,27
CCCCSc1nc(Cc2c(F)cccc2Cl)cc(=O)[nH]1,290,16700,> 76000,,> 76000,29200,,,,,101,> 262,58
CCCSc1nc(Cc2c(F)cccc2Cl)cc(=O)[nH]1,260,8200,> 80000,,> 80000,18800,,,,,72,> 308,31
CCCCSc1nc(Cc2c(F)cccc2Cl)c(C)c(=O)[nH]1,110,2300,> 73000,,> 73000,20000,,,,,182,> 664,21
CC(C)Sc1nc(Cc2c(F)cccc2Cl)cc(=O)[nH]1,380,17800,> 80000,,> 80000,39200,,,,,103,> 210,47
CC[C@@H](C)Sc1nc([C@H](C)c2c(F)cccc2Cl)c(C)c(=O)[nH]1,0.06,87,> 70400,41,390,15,101,,,,,,
CCC(C)Sc1nc(O)c(C)c(C(C)c2c(F)cccc2F)n1 (racemic),0.9,71,> 3000,,> 3000,110,,31,1700,670,122,> 3330,79
O=c1cc(Cc2c(F)cccc2Cl)nc(SC2CCCC2)[nH]1,150,18300,> 74000,,> 74000,42100,,,,,281,> 493,122
CC[C@H](C)Sc1nc([C@@H](C)c2c(F)cccc2Cl)cc(=O)[nH]1,144,> 73300,> 73000,4,> 73300,7640,,,,,53,> 507,
CC[C@H](C)Sc1nc([C@H](C)c2c(F)cccc2Cl)c(C)c(=O)[nH]1 (racemic),43900,64000,> 70400,0.1,> 70000,> 70000,,,,,,,
CCC(C)Sc1nc(Cc2c(F)cccc2Cl)cc(=O)[nH]1 (configuration not stated),160,8300,> 76000,,> 76000,25200,,,,,157,> 475,52
Cc1c(Cc2c(F)cccc2Cl)nc(SC(C)C)[nH]c1=O,120,8400,> 76000,,> 76000,10600,,,,,88,> 633,70
CC[C@@H](C)Sc1nc([C@@H](C)c2c(F)cccc2Cl)cc(=O)[nH]1,47,13200,> 52000,4,> 51600,5560,365,,,,118,> 1110,281
CC(c1cc(=O)[nH]c(SC2CCCC2)n1)c1c(F)cccc1Cl (racemic),0.3,3000,> 71000,,> 71000,900,,15,1800,1100,3000,> 237000,10000
Cc1c(O)nc(SC(C)C)nc1C(C)c1c(F)cccc1F (racemic),1,120,,,> 3000,270,,3,580,280,270,,120
CCC(C)Sc1nc(Cc2c(F)cccc2Cl)c(C)c(=O)[nH]1 (configuration not stated),47,5200,> 73000,,> 73000,5400,,,,,115,> 1550,111
